Results from different studies.
Lines come from different studies, so protocols differ.
Target: Cyclin-dependent kinase-like 1 (CDKL1, Homo sapiens, UniProt Q00532)

SMILES	effect on	method	tested at	remaining binding [%]
C[C@@H](c1ccc(-n2cnc3c(N)ncnc32)cc1)N1CCc2nn(C)c(Cc3ccccc3)c2C1=O	binding	competition with immobilised ligand	0.1 µM	58
CNC(=O)[C@@H]1CC[C@@H](n2c(-c3ccc4cnccc4c3)nc3ccc(C(=O)NCc4cccc(C(N)=O)c4)cc32)C1	binding	competition with immobilised ligand	1 µM	90
O=C(NCCCN1CCOCC1)c1ccc(Nc2nccc(-c3cc4ccccc4s3)n2)cc1	binding	competition with immobilised ligand	1 µM	54
COc1ccnn2ncc(-c3ccnc(N(C)C)n3)c12	binding	–	1 µM	87
O=C1NC(c2ccccn2)Sc2ccccc21 (centres unmarked)	cell-free assay	competition with immobilised ligand	1 µM	75
COc1cnc(Nc2cccc(S(N)(=O)=O)c2)nc1N1CCN(c2ccccc2)C(=O)C1	binding	competition with immobilised ligand	1 µM	92
CC(=O)Nc1c(C(C)=O)c(=O)n(C)c2nc(-c3ccc(Cl)cc3Cl)c(-c3ccc(Cl)cc3)cc12	cell-free assay	competition with immobilised ligand	1 µM	100
O=C(NCCCN1CCOCC1)c1ccc(Nc2ncc(Cl)c(-c3ccc(Cl)s3)n2)cc1	binding	competition with immobilised ligand	1 µM	36
CCN1CCN(Cc2ccc(C(=O)Nc3ccc(C)c(Oc4ccc5c(c4)CC(=O)N5)c3)cc2C(F)(F)F)CC1	binding	competition with immobilised ligand	1 µM	100
Cc1cnn2ncc(-c3ccnc(N(C)C)n3)c2c1	binding	–	1 µM	73
O=C(c1ccc(Nc2ncc(Cl)c(-c3cc4ccccc4s3)n2)cc1)N1CCC(N2CCCC2)CC1	binding	competition with immobilised ligand	1 µM	51
Nc1ncc2c(n1)-c1c([nH]c3ccc(C#CC4CC4)cc13)CCCC2	binding	competition with immobilised ligand	1 µM	81
CCS(=O)(=O)c1cc2cc(C[C@](O)(CC(C)(C)c3ccc(F)cc3C(N)=O)C(F)(F)F)[nH]c2cn1	cell-free assay	competition with immobilised ligand	1 µM	81
CN(CCCC(F)(F)F)c1nccc(-c2cnn3ncccc23)n1	binding	–	1 µM	83
Cc1cc(-n2nc(Cc3cc(F)cc(C(F)(F)F)c3)nc2C)ccc1C(N)=O	cell-free assay	competition with immobilised ligand	1 µM	71
F[C@@H]1CCN(c2nccc(-c3cnn4ncccc34)n2)C1	binding	–	1 µM	89
c1ccc(N2CCN(Cc3nc4ccccc4[nH]3)CC2)nc1	binding	competition with immobilised ligand	1 µM	78
C[C@@H]1CCN(c2nccc(-c3cnn4ncccc34)n2)C1	binding	–	1 µM	70
Cc1nccc(COC(=O)N2C[C@@H]3[C@@H](CNC(=O)c4ccc5[nH]nnc5c4)[C@@H]3C2)n1	cell-free assay	competition with immobilised ligand	1 µM	81
O=C(Nc1c[nH]nc1C(=O)NC1CCNCC1)c1cc(F)cc(F)c1	binding	competition with immobilised ligand	1 µM	95
